Assay results taken from ChEMBL document CHEMBL2046422, “Structure-activity relationship of nonacidic quinazolinone inhibitors of human microsomal prostaglandin synthase 1 (mPGES 1)” (J Med Chem, 2012).

Legend:
HeLa = test: Cytotoxicity against IL1beta and TNFalpha-stimulated human HeLa cells at 1 to 10 uM after 24 hrs by WST1 assay; format: cell-based
How it was run: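 HeLa cells were seeded at 3 × 10³ per well and grown 24 h at 37 °C. They were then stimulated with IL-1β (1 ng/mL) + TNFα (5 ng/mL) while treated with compound at 1, 10 or 100 μM, or DMSO, for 24 h. WST-1 was added for 90–150 min and absorbance read at 450 nm against 620 nm. Viability is percent of DMSO control, SEM, n ≥ 3.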

[1] = target: T1, Prostaglandin E synthase (Mus musculus) (UniProt Q9JM51); test: Inhibition of mPGES-1 derived from LPS stimulated mouse NIH3T3 cells microsomal fraction using PGH2 as substrate at 1 uM preincubated for 30 mins prior to substrate addition measured after 1 min by LC-MS/MS analysis relative to control
T1 sequence (whole entry): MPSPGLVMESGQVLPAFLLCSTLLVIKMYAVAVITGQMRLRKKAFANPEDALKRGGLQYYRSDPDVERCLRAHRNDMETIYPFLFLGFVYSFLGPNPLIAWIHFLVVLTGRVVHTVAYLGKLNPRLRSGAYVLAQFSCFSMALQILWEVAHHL

[2] = target: T2, Prostaglandin G/H synthase 1 (Ovis aries) (UniProt P05979); test: Inhibition of ovine COX1-mediated PGE2 synthesis using PGH2 as substrate at 1 uM by LC-MS/MS analysis relative to control
T2 sequence (whole entry): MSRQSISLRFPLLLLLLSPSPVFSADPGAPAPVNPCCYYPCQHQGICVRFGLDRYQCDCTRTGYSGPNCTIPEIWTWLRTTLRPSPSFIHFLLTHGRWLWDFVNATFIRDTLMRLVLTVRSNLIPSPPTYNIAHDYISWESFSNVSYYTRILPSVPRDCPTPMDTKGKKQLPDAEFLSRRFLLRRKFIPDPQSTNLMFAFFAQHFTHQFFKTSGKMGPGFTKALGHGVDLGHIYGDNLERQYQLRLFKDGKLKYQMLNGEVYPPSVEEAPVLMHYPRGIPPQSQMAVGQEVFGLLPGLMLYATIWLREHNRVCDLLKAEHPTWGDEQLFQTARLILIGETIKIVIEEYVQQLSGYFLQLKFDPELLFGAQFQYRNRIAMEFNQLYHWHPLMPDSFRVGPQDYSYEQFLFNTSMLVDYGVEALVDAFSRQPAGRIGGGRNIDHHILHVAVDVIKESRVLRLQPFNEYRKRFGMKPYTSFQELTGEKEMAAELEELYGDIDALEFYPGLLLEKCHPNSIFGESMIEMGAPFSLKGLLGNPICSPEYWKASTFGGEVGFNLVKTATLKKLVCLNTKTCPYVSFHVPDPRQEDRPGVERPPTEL
How it was run: (§1)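 Direct enzyme test with a COX inhibitor screening kit, run per the kit protocol: COX-1 was ovine, COX-2 human recombinant. […] Prostaglandins were quantified by LC-MS/MS after solid-phase extraction. Mean of n ≥ 3.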

[3] = target: T3, Prostaglandin G/H synthase 2 (Homo sapiens) (UniProt P35354); test: Inhibition of human recombinant COX2-mediated PGE2 synthesis using PGH2 as substrate at 1 uM by LC-MS/MS analysis relative to control; how it was run: as §1
T3 sequence (whole entry): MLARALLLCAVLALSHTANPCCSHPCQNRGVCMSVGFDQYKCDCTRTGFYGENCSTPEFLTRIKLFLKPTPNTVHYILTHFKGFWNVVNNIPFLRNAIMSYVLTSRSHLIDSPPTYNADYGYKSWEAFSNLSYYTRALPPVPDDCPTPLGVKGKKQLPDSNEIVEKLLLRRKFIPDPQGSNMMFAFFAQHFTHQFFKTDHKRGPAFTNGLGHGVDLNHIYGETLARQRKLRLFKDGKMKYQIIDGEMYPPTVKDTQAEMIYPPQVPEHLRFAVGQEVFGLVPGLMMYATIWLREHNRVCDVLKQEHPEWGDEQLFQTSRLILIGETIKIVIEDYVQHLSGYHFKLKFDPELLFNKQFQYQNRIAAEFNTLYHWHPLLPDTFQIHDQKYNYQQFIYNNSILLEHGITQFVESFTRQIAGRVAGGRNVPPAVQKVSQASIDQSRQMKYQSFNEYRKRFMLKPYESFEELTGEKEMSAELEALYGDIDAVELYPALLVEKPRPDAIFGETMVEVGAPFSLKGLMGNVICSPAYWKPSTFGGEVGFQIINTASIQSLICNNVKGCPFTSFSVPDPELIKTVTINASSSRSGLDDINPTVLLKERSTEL

[4] = target: T4, Prostaglandin E synthase (Homo sapiens) (UniProt O14684); test: Inhibition of mPGES-1 derived from IL1beta and TNFalpha stimulated human HeLa cells microsomal fraction using PGH2 as substrate at 1 uM preincubated for 30 mins prior to substrate addition measured after 1 min by LC-MS/MS analysis relative to control
T4 sequence (whole entry): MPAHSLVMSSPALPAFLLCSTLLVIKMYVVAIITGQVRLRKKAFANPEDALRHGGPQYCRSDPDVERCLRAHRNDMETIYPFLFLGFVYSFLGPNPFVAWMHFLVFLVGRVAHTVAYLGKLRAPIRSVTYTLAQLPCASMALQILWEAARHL
How it was run: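 Microsomes were pelleted by ultracentrifugation and resuspended in buffer with 2.5 mM GSH; protein was measured by Bradford. PGE₂ was read by LC-MS/MS after solid-phase extraction with deuterated standards; n ≥ 3.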

[5] = target: T4, Prostaglandin E synthase (Homo sapiens); test: Inhibition of mPGES-1 in IL1beta and TNFalpha-stimulated human HeLa cells assessed as PGE2 level after 24 hrs by LC-MS/MS analysis; format: cell-based
How it was run: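 HeLa cells (2 × 10⁴) were grown 24 h at 37 °C. The medium was then replaced with IL-1β (1 ng/mL) + TNFα (5 ng/mL), or PBS for unstimulated controls, together with compound at 1, 10 or 100 μM, or DMSO, for 24 h at 37 °C. Supernatant PGE₂ was quantified by LC-MS/MS after solid-phase extraction with deuterated standards. Inhibition is percent of DMSO control corrected for unstimulated background, SEM, n ≥ 3.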

[6] = target: T1, Prostaglandin E synthase (Mus musculus); test: Inhibition of mPGES-1 derived from LPS stimulated mouse RAW264.7 cells microsomal fraction using PGH2 as substrate at 1 uM preincubated for 30 mins prior to substrate addition measured after 1 min by LC-MS/MS analysis relative to control
How it was run: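 Microsomes came from RAW 264.7 cells stimulated with LPS for 16 h. They were prepared by sonication and ultracentrifugation in 0.1 M potassium phosphate, pH 7.4, with GSH and protease inhibitors, and resuspended with 2.5 mM GSH; protein was measured by Bradford. Compound was tested at the stated final concentration. PGE₂ was quantified by LC-MS/MS after solid-phase extraction with PGE₂-d₄/PGD₂-d₄ standards; SEM, n ≥ 3.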

Prostaglandin E synthase = target: T5, Prostaglandin E synthase (Homo sapiens, UniProt O14684); test: Inhibition of human recombinant mPGES-1
T5 sequence (O14684 whole entry): T4 sequence (whole entry)

[7] = Inhibition of rat recombinant mPGES-1

Structure (SMILES)	inhibition [4] [%]	also measured
O=C(Nc1ccc2nc(Cc3ccccc3)n(Cc3cccc(Cl)c3)c(=O)c2c1)c1ccccc1Cl	67.2	Activity (HeLa): Non-toxic; inhibition [1]: 17.8%; inhibition [2]: < 0%; inhibition [3]: < 0%; inhibition [5]: Dose-dependent effect; inhibition [6]: 3.8%
O=C1NC(c2ccccc2Cl)Oc2ccccc21 (configuration not stated)	< 0	
CCCc1nc2ccc(NC(=O)c3c(Cl)cccc3Cl)cc2c(=O)n1Cc1cccc(Cl)c1	61.3	
Cc1nc2ccc(NC(=O)c3ccccc3Cl)cc2c(=O)n1Cc1ccc(-c2cccc(Cl)c2)cc1	41.9	
O=C(Nc1ccc(-c2ccc(Cl)c(Cl)c2)cc1)C1=C(O)c2ccccc2S(=O)(=O)N1		IC50 (Prostaglandin E synthase): 16.5 nM; IC50 [7]: 1080 nM
O=C(Nc1ccc2nc(C3CC3)n(Cc3ccccc3)c(=O)c2c1)c1cccnc1	< 0	

More lines, main results first:

inhibition [4] [%]	Structure (SMILES)	also measured
32.7	CCCc1nc2ccc(NC(=O)CCc3ccccc3)cc2c(=O)n1Cc1ccc(-c2cccc(Cl)c2)cc1	
15.3	CCCc1nc2ccc(NC(=O)c3ccccc3)cc2c(=O)n1Cc1ccc(-c2cccc(Cl)c2)cc1	
14.7	CCCc1nc2ccc(NC(=O)c3ccc(Cl)cc3)cc2c(=O)n1Cc1ccc(-c2cccc(Cl)c2)cc1	
30	CCCc1nc2ccc(NC(=O)c3ccccc3F)cc2c(=O)n1Cc1ccc(-c2cccc(Cl)c2)cc1	
